{"source": "ChEMBL document CHEMBL1138050", "about": "“Furan-2-ylmethylene thiazolidinediones as novel, potent, and selective inhibitors of phosphoinositide 3-kinase gamma” (J Med Chem, 2006)", "key": {"[1]": {"biological_target": "Mitogen-activated protein kinase 1 (Homo sapiens) (UniProt P28482)", "assay": "Residual activity at human MAPK1 at 10 uM in presence of 10 uM ATP relative to control", "outline": "(§1)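 Single-concentration counter-screen across a panel of 80 Ser/Thr and Tyr protein kinases. Compound was tested at 10 µM with ATP at 10 µM. Activity remaining in each kinase is expressed relative to control.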"}, "[2]": {"biological_target": "Mitogen-activated protein kinase 13 (Homo sapiens) (UniProt O15264)", "assay": "Residual activity at human SAPK4 at 10 uM in presence of 10 uM ATP relative to control", "outline": "as §1"}, "[3]": {"test_system": "Rattus norvegicus", "assay": "Volume of distribution in rat at 10 mg/kg, iv", "type": "ADME, organism-based", "design": "dose 10 mg/kg, route intravenous", "settings": "in vivo", "outline": "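Given to rats as a single 10 mg/kg intravenous dose of the potassium salt, run alongside a matching oral arm. Pharmacokinetic parameters derived were CL, AUC, Cmax, t1/2 and Vd.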"}, "[4]": {"assay": "Half life in rat at 10 mg/kg, po", "type": "ADME, organism-based", "design": "dose 10 mg/kg, route oral", "settings": "in vivo", "outline": "(§2)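 Rats given a single 10 mg/kg dose, intravenously or orally. The compound was given as its potassium salt, prepared with KOH in THF/water, for the in vivo work.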"}, "[5]": {"test_system": "THP-1", "assay": "Inhibition of MCP1-induced PKB/Akt phosphorylation in THP1 cells", "type": "functional, cell-based", "settings": "Homo sapiens", "outline": "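THP-1 monocytes starved 3 h in serum-free medium and pretreated with inhibitor or DMSO (15 min in methods; 20 min in figure legend). Stimulated with 100 nM MCP-1/CCL2 for 30 s, or with 50 ng/mL CSF-1 for 5 min. Phospho-Ser-473 and total Akt detected by Western blot and quantified.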"}, "[6]": {"biological_target": "Insulin receptor (Homo sapiens) (UniProt P06213)", "assay": "Residual activity at human IR at 10 uM in presence of 10 uM ATP relative to control", "outline": "(§3)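 Panel of Ser/Thr and Tyr protein kinases, each tested with 10 µM compound in the presence of 10 µM ATP; activity expressed relative to control.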"}, "[7]": {"biological_target": "Phosphatidylinositol 4,5-bisphosphate 3-kinase catalytic subunit beta isoform (Homo sapiens, UniProt P42338)", "sequence (P42338 whole entry, canonical isoform)": "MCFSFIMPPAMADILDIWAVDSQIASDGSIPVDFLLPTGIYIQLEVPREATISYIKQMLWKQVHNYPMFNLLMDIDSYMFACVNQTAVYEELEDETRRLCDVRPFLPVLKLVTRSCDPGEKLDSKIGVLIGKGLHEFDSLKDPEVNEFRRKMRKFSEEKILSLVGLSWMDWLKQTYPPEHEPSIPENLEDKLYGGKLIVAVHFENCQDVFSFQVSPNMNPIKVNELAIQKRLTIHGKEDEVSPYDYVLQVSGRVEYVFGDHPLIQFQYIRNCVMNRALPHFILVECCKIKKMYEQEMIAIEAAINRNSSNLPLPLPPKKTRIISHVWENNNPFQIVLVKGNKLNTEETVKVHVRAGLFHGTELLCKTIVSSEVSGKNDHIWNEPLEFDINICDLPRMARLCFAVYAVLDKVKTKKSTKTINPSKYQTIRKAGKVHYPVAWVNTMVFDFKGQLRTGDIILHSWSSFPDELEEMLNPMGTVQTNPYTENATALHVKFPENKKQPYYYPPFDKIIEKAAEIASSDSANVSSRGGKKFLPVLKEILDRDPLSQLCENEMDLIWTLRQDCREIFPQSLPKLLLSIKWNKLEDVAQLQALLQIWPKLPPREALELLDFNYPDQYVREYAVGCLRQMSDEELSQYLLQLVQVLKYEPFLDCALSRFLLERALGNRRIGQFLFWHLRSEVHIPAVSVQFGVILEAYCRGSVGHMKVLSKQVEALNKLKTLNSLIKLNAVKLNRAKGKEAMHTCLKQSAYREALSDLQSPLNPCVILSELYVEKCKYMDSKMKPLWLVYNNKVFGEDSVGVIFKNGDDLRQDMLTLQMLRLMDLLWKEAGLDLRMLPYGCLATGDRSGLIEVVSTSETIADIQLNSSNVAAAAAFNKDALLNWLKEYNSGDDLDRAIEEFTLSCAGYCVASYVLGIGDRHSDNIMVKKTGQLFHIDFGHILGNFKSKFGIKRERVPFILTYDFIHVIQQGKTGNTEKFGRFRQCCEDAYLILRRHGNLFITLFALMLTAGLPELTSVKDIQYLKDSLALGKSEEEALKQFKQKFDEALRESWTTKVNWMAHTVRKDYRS", "assay": "Inhibition of human PI3Kbeta"}, "[8]": {"biological_target": "RAF proto-oncogene serine/threonine-protein kinase (Homo sapiens) (UniProt P04049)", "assay": "Residual activity at human c-RAF at 10 uM in presence of 10 uM ATP relative to control", "outline": "as §1"}, "[9]": {"biological_target": "Dual specificity mitogen-activated protein kinase kinase 7 (Homo sapiens, UniProt O14733)", "sequence (O14733 whole entry)": "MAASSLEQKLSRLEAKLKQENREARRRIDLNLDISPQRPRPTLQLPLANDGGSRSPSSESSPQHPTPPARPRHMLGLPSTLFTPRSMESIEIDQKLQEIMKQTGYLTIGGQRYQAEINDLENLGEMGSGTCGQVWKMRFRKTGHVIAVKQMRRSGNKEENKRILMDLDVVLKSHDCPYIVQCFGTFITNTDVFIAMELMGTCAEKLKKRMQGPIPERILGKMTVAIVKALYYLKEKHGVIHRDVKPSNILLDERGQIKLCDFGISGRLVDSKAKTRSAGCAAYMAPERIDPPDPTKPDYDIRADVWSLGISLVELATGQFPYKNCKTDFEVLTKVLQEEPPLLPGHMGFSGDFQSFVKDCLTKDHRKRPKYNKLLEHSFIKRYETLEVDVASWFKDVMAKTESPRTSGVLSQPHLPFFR", "assay": "Inhibition of human MKK7beta"}, "[10]": {"biological_target": "Cyclin-dependent kinase 2/cyclin A (Homo sapiens) (UniProt P24941+P20248+P78396)", "assay": "Residual activity at human CDK2/CyclinA at 10 uM in presence of 10 uM ATP relative to control", "type": "protein-complex assay", "outline": "as §3"}, "[11]": {"biological_target": "Protein kinase C theta type (Homo sapiens) (UniProt Q04759)", "assay": "Residual activity at human PKCtheta at 10 uM in presence of 10 uM ATP relative to control", "outline": "as §1"}, "[12]": {"assay": "AUC in rat at 10 mg/kg, po", "type": "ADME, organism-based", "design": "dose 10 mg/kg, route oral", "settings": "plasma", "outline": "as §2"}, "[13]": {"assay": "Metabolism in human microsome after 1 hr", "type": "ADME", "settings": "microsomes, read-out: Activity"}, "[14]": {"biological_target": "Tyrosine-protein kinase ABL1 (Homo sapiens) (UniProt P00519)", "sequence (P00519 whole entry)": "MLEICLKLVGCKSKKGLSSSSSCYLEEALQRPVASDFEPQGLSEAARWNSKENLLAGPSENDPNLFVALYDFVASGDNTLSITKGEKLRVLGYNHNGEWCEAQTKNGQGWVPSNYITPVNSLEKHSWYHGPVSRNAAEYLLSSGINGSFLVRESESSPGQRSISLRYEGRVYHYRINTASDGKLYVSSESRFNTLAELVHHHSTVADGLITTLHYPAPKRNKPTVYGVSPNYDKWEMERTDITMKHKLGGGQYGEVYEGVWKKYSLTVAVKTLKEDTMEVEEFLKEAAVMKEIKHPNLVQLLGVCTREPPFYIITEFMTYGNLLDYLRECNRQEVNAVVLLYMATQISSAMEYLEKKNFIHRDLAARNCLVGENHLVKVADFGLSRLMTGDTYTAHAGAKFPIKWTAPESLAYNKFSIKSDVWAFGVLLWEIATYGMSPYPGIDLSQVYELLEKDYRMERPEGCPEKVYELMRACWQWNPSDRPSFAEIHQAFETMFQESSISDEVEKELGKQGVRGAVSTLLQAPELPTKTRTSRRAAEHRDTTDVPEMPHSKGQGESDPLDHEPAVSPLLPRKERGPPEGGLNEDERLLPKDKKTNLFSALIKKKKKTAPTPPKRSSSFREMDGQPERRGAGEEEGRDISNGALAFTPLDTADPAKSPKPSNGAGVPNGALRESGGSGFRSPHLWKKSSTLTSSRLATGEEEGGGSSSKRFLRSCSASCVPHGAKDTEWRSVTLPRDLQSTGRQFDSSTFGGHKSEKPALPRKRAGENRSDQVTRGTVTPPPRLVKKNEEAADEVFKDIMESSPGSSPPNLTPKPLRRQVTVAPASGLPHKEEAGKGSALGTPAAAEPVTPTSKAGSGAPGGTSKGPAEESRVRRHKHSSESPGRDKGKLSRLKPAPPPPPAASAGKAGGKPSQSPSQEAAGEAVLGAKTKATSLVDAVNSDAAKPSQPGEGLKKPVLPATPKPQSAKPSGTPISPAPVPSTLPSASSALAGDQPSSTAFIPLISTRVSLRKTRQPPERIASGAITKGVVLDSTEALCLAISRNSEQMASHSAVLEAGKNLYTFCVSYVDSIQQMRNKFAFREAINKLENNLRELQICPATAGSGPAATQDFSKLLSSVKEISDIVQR", "assay": "Residual activity at human Abl at 10 uM in presence of 10 uM ATP relative to control", "outline": "as §3"}, "[15]": {"biological_target": "Tyrosine-protein kinase Yes (Homo sapiens) (UniProt P07947)", "sequence (P07947 2-543 limits assumed)": "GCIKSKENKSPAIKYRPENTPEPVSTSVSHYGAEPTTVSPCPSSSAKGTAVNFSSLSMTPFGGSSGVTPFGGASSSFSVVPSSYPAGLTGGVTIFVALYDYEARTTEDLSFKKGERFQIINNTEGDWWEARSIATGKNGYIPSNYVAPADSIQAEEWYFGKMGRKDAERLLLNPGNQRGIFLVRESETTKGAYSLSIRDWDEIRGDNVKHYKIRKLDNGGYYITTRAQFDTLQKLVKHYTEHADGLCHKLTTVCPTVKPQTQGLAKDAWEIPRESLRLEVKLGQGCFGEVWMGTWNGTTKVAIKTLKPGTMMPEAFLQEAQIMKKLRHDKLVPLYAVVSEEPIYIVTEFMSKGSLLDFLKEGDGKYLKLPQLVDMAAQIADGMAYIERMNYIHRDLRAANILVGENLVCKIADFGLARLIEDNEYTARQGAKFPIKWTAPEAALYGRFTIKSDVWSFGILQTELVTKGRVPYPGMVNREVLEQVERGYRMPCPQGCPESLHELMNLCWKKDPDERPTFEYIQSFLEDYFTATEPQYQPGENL", "assay": "Inhibition of human Yes at 10 uM in presence of 10 uM ATP relative to control", "design": "scale not given: the % may be the effect or the level left", "outline": "as §3"}, "[16]": {"assay": "AUC in rat at 10 mg/kg, iv", "type": "ADME, organism-based", "design": "dose 10 mg/kg, route intravenous", "settings": "plasma", "outline": "as §2"}, "[17]": {"biological_target": "Inhibitor of nuclear factor kappa-B kinase subunit alpha (Homo sapiens) (UniProt O15111)", "sequence (O15111 whole entry)": "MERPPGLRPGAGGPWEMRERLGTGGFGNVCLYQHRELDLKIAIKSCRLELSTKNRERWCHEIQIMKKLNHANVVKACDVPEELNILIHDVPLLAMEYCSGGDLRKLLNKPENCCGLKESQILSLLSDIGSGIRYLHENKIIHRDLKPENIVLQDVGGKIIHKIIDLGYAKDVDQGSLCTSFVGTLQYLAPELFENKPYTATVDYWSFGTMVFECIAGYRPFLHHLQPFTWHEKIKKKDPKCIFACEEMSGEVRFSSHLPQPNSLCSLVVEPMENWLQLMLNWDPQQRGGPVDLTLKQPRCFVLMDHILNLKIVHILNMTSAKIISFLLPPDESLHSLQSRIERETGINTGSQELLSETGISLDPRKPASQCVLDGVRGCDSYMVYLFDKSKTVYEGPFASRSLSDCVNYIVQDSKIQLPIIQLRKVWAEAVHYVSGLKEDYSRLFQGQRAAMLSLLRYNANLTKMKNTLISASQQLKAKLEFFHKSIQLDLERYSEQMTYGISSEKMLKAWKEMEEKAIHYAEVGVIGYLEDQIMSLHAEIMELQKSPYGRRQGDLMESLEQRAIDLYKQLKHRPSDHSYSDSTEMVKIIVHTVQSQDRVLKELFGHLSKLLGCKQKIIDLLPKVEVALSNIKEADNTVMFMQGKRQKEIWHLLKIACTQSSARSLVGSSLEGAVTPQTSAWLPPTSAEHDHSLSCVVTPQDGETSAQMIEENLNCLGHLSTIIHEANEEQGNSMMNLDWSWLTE", "assay": "Residual activity at human IKKalpha at 10 uM in presence of 10 uM ATP relative to control", "outline": "as §3"}, "[18]": {"biological_target": "Protein kinase C delta type (Homo sapiens) (UniProt Q05655)", "sequence (Q05655 whole entry, looked up)": "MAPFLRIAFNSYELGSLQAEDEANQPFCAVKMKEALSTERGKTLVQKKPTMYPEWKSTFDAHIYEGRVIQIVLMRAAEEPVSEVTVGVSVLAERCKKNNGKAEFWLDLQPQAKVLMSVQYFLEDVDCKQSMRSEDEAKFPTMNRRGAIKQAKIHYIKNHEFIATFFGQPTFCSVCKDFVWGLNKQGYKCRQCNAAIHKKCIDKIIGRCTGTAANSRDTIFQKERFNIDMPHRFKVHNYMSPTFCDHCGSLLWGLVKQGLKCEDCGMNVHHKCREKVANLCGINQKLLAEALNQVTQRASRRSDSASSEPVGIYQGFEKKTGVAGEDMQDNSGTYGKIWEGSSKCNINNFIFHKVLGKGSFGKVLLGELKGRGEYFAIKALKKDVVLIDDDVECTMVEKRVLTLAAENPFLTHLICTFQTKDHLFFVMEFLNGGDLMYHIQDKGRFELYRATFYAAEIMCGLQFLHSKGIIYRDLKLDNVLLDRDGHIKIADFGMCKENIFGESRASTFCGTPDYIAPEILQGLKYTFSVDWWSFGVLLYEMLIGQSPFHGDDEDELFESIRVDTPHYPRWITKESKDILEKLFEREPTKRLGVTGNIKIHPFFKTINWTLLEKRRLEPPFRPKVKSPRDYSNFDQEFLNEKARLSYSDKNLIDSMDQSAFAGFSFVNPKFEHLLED", "assay": "Residual activity at human PKCdelta at 10 uM in presence of 10 uM ATP relative to control", "outline": "as §1"}, "[19]": {"biological_target": "Serine/threonine-protein kinase Chk1 (Homo sapiens) (UniProt O14757)", "sequence (O14757 whole entry)": "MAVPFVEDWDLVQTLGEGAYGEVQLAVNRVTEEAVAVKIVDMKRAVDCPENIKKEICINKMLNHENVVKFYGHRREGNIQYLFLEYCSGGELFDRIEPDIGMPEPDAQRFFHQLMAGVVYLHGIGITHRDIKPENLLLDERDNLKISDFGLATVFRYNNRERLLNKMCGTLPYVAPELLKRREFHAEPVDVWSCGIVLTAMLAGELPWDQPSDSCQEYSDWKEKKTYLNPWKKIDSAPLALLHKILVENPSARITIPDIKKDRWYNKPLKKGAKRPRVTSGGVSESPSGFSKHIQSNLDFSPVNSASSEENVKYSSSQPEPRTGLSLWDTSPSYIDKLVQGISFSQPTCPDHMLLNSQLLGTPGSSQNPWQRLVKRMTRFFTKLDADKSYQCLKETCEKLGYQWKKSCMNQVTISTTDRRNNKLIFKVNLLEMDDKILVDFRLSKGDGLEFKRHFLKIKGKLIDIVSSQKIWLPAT", "assay": "Residual activity at human Chk1 at 10 uM in presence of 10 uM ATP relative to control", "outline": "as §3"}, "[20]": {"biological_target": "Cyclin-dependent kinase 7/ cyclin H (Homo sapiens) (UniProt P51946+P50613)", "assay": "Residual activity at human CDK7/CyclinH/MAT1 at 10 uM in presence of 10 uM ATP relative to control", "type": "protein-complex assay", "outline": "as §3"}}, "data": [{"molecule": "O=C1NC(=O)/C(=C/c2ccc(-c3ccc(F)cc3O)o2)S1", "values": [{"measurement": "Activity", "setting": "[1]", "result": 103, "unit": "%"}, {"measurement": "Activity", "setting": "[2]", "result": 93, "unit": "%"}, {"measurement": "Vdss", "setting": "[3]", "result": 25.3, "unit": "L/kg"}, {"measurement": "half-life", "setting": "[4]", "result": 1, "unit": "h"}, {"measurement": "IC50", "setting": "[5]", "result": 0.4, "unit": "µM"}, {"measurement": "Activity", "setting": "[6]", "result": 90, "unit": "%"}, {"measurement": "IC50", "setting": "[7]", "result": 20, "unit": "µM"}, {"measurement": "Activity", "setting": "[8]", "result": 99, "unit": "%"}, {"measurement": "IC50", "setting": "[9]", "result": "> 10", "unit": "µM"}, {"measurement": "Activity", "setting": "[10]", "result": 84, "unit": "%"}, {"measurement": "Activity", "setting": "[11]", "result": 102, "unit": "%"}, {"measurement": "AUC", "setting": "[12]", "result": 847, "unit": "ng·h/mL"}, {"measurement": "metabolised at 1 h", "setting": "[13]", "result": 10, "unit": "%"}, {"measurement": "Activity", "setting": "[14]", "result": 92, "unit": "%"}, {"measurement": "Activity", "setting": "[15]", "result": 99, "unit": "%"}, {"measurement": "AUC", "setting": "[16]", "result": 4400, "unit": "ng·h/mL"}, {"measurement": "Activity", "setting": "[17]", "result": 82, "unit": "%"}, {"measurement": "Activity", "setting": "[18]", "result": 109, "unit": "%"}, {"measurement": "Activity", "setting": "[19]", "result": 94, "unit": "%"}, {"measurement": "Activity", "setting": "[20]", "result": 77, "unit": "%"}]}]}
